Test results published in ChEMBL document CHEMBL1152584, “Synthesis of heteroaromatic tropeines and heterogeneous binding to glycine receptors” (Bioorg Med Chem, 2009).

Experiments:
[1] = biological target: T1, Glycine receptor subunit alpha-1 (Rattus norvegicus) (UniProt P07727); assay: Selectivity ratio of IC50 for GlyR low affinity site to IC50 for GlyR high affinity site in Wistar rat spinal cord
T1 sequence (whole entry): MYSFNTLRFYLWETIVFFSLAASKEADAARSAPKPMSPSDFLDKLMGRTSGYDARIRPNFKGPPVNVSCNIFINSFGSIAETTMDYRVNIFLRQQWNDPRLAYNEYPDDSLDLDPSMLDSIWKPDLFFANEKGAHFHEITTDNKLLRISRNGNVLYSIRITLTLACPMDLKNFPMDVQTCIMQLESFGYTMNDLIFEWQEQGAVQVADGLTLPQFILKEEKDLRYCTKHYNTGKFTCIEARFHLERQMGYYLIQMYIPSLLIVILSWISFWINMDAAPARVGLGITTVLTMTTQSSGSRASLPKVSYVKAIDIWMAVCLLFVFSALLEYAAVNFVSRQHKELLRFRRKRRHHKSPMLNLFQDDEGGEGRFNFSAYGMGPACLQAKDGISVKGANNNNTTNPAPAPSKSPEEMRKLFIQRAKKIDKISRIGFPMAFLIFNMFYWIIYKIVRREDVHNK

[2] = biological target: T2, Glycine receptor subunit alpha-1 (Rattus norvegicus, UniProt P07727); assay: Displacement of [3H]strychnine from GlyR in Wistar rat spinal cord by scintillation spectrometry
T2 sequence (P07727 whole entry): T1 sequence (whole entry)
Method in brief: (§1)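 Duplicate aliquots filtered, washed with ice-cold buffer, counted by scintillation. Nonspecific binding defined with 2 mM glycine. IC50 and Hill slope from nonlinear sigmoidal fitting. Two-site fits used pooled data, chosen by F test.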

[3] = biological target: T2, Glycine receptor subunit alpha-1; assay: Displacement of [3H]strychnine from GlyR high affinity site in Wistar rat spinal cord by scintillation spectrometry; method in brief: as §1
[4] = biological target: T2, Glycine receptor subunit alpha-1; assay: Displacement of [3H]strychnine from GlyR low affinity site in Wistar rat spinal cord by scintillation spectrometry; method in brief: as §1
[5] = biological target: T3, 5-hydroxytryptamine receptor 3A (Rattus norvegicus, UniProt P35563); assay: Displacement of [3H]granisectron from 5HT3 receptor in Wistar rat forebrain
T3 sequence (P35563 whole entry): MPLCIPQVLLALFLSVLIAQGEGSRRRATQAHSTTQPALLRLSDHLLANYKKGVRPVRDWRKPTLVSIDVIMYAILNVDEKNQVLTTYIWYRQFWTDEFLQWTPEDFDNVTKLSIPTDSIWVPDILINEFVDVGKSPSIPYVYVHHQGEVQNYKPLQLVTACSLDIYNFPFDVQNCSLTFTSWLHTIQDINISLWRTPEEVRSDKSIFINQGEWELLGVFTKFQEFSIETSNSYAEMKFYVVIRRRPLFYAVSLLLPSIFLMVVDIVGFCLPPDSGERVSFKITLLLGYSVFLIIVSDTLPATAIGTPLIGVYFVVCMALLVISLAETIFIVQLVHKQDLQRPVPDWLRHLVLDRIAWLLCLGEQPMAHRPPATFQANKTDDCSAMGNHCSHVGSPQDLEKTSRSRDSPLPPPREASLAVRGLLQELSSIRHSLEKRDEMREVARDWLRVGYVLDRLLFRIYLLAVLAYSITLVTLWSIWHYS
Method in brief: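 Crude membranes from male rat forebrain (cortex + hippocampus), homogenized in 10 mM HEPES/140 mM NaCl pH 7.5, centrifuged, washed, frozen; thawed and spun before use. Incubated with 0.2 nM [3H]granisetron at 0 °C for 2.5 h. Nonspecific binding defined with 10 µM granisetron.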

[6] = biological target: T2, Glycine receptor subunit alpha-1; assay: Displacement of [3H]strychnine from GlyR in Wistar rat spinal cord by scintillation spectrometry in presence of 10 uM glycine; method in brief: as §1
[7] = biological target: T2, Glycine receptor subunit alpha-1; assay: Displacement of [3H]strychnine from GlyR low affinity site in Wistar rat spinal cord by scintillation spectrometry in presence of 10 uM glycine; method in brief: as §1
[8] = biological target: T2, Glycine receptor subunit alpha-1; assay: Displacement of [3H]strychnine from GlyR high affinity site in Wistar rat spinal cord by scintillation spectrometry in presence of 10 uM glycine; method in brief: as §1

Structure (SMILES) | Ratio IC50 [1] | IC50 [2] [nM] | IC50 [3] [nM] | IC50 [4] [nM] | IC50 [5] [nM] | IC50 [6] [nM] | IC50 [7] [nM] | IC50 [8] [nM]
O=C(O[C@H]1C[C@H]2CC[C@@H](C1)N2)c1cnc2ccccc2c1 | 1 | 166 | – | – | – | – | – | –
CN1[C@@H]2CC[C@H]1C[C@@H](OC(=O)c1ccco1)C2 | 200 | 5620 | 50.1 | 10000 | – | – | – | –
O=C(O[C@H]1C[C@H]2CC[C@@H](C1)N2)c1cc2ccccc2[nH]1 | 1 | 234 | – | – | 32 | – | – | –
CN1[C@@H]2CC[C@H]1C[C@@H](OC(=O)c1cccn1C)C2 | > 1 | 7590 | – | – | – | – | – | –
O=C(O[C@H]1C[C@H]2CC[C@@H](C1)N2)c1ccc[nH]1 | 1 | 129 | – | – | – | – | – | –
CN1[C@@H]2CC[C@H]1C[C@@H](OC(=O)c1cnc3ccccc3c1)C2 | 76 | 1910 | 72.4 | 5500 | – | – | – | –
CN1[C@@H]2CC[C@H]1C[C@@H](OC(=O)c1ccc[nH]1)C2 | 615 | 11200 | 33.9 | 20900 | – | – | – | –
CN1[C@@H]2CC[C@H]1C[C@@H](OC(=O)c1cc3ccccc3n1C)C2 | 240 | 1580 | 10.2 | 2400 | 18 | – | – | –
CN1[C@@H]2CC[C@H]1C[C@H](OC(=O)c1cc3ccccc3[nH]1)C2 | 133 | 4680 | 60.3 | 7940 | – | – | – | –
Cn1c(C(=O)O[C@H]2C[C@H]3CC[C@@H](C2)N3)cc2ccccc21 | 11 | 33.9 | 11.5 | 126 | 25 | 70.8 | 135 | 1.07
O=C(O[C@H]1C[C@H]2CC[C@@H](C1)N2)c1cccnc1 | 1 | 100 | – | – | – | – | – | –
O=C(O[C@H]1C[C@H]2CC[C@@H](C1)N2)c1ccco1 | 1 | 79.4 | – | – | – | – | – | –
O=C(O[C@H]1C[C@H]2CC[C@@H](C1)N2)c1cccs1 | 1 | 41.7 | – | – | – | – | – | –
CN1[C@@H]2CC[C@H]1C[C@@H](OC(=O)c1cccs1)C2 | 47 | 1910 | 89.1 | 4270 | – | – | – | –
CN1[C@@H]2CC[C@H]1C[C@@H](OC(=O)c1cccnc1)C2 | 390 | 4270 | 58.9 | 22900 | – | – | – | –
